Columns and labels:
C6 = test: Induction of nerve growth factor secretion in rat C6 cells at 20 uM after 24 hrs by ELISA relative to control; format: functional
How it was run: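 C6 glioma cells (Korean Cell Line Bank) seeded 1 × 10^5 cells/well; after 24 h switched to serum-free DMEM with 20 μM compound for 24 h. NGF in conditioned medium quantified by ELISA, given as % of untreated control (100%). 6-Shogaol positive control; mean ± SD of three independent experiments.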

[1] = Cytotoxicity against rat C6 cells assessed as cell viability at 20 uM by MTT assay relative to control; format: cell-based; details: read-out: Activity
How it was run: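 C6 glioma cells seeded 1 × 10^5 cells/well, treated 24 h later in serum-free DMEM with 20 μM compound for 24 h; viability by MTT assay, expressed as % of untreated control. Mean ± SD of three independent experiments.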

BV-2 = test: Antineuroinflammatory activity in mouse BV2 cells assessed as inhibition of LPS-induced nitric oxide production after 24 hrs by Griess assay; format: functional, cell-based; details: BV-2, 24 h
How it was run: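 BV2 microglia seeded at 4 × 10^4 cells/well, exposed with or without graded compound concentrations, stimulated with LPS 100 ng/mL for 24 h. Nitrite in medium measured by mixing supernatant 1:1 with Griess reagent (0.1% N-1-naphthylethylenediamine, 1% sulfanilamide, 5% phosphoric acid), absorbance read at 570 nm after 10 min against sodium nitrite standard curve. NG-monomethyl-L-arginine positive control.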

BT-549 = test: Cytotoxicity against human BT549 cells after 48 hrs by SRB assay; format: functional, cell-based; details: BT-549, 48 h
How it was run: (§1)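 Human tumor lines from ATCC, maintained at Korea Research Institute of Chemical Technology; cytotoxicity determined by sulforhodamine B (SRB) method, reported as IC50.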

A549 = test: Cytotoxicity against human A549 cells after 48 hrs by SRB assay; format: functional, cell-based; details: A549, 48 h; how it was run: as §1
SK-OV-3 = test: Cytotoxicity against human SKOV3 cells after 48 hrs by SRB assay; format: functional, cell-based; details: SK-OV-3, 48 h; how it was run: as §1
SK-MEL-2 = test: Cytotoxicity against human SK-MEL-2 cells after 48 hrs by SRB assay; format: functional, cell-based; details: SK-MEL-2, 48 h; how it was run: as §1

## COc1cc(C[C@@H]2C(=O)OC[C@H]2[C@@H](O[C@@H]2O[C@H](CO)[C@@H](O)[C@H](O)[C@H]2O)c2ccc(O)c(OC)c2)ccc1O
C6
  Activity: 150.7%
[1]
  viability at 20 µM: 100%
BV-2
  IC50: > 50 µM
BT-549
  IC50: > 10 µM
A549
  IC50: > 10 µM
SK-OV-3
  IC50: > 10 µM
SK-MEL-2
  IC50: > 10 µM

## O=C(O)/C=C/c1ccc(O)cc1 [COUMARIC ACID]
C6
  Activity: 129.2%
[1]
  viability at 20 µM: 198%
BV-2
  IC50: > 50 µM
BT-549
  IC50: 10 µM
A549
  IC50: > 10 µM
SK-OV-3
  IC50: > 10 µM
SK-MEL-2
  IC50: > 10 µM

## COc1cc(C[C@H]2C(=O)OC[C@@H]2C(=O)c2ccc(O[C@@H]3O[C@H](CO)[C@@H](O)[C@H](O)[C@H]3O)c(OC)c2)ccc1O
C6
  Activity: 122.1%
[1]
  viability at 20 µM: 101%
BV-2
  IC50: > 50 µM
BT-549
  IC50: > 10 µM
A549
  IC50: > 10 µM
SK-OV-3
  IC50: > 10 µM
SK-MEL-2
  IC50: > 10 µM

## COc1cc(C(=O)O)cc(OC)c1O [SYRINGIC ACID]
C6
  Activity: 125.5%
[1]
  viability at 20 µM: 95.9%
BV-2
  IC50: > 50 µM
BT-549
  IC50: > 10 µM
A549
  IC50: > 10 µM
SK-OV-3
  IC50: > 10 µM
SK-MEL-2
  IC50: > 10 µM

## COc1cc(C[C@@H]2C(=O)OC[C@H]2[C@@H](O)c2cc(OC)c(O[C@@H]3O[C@H](CO)[C@@H](O)[C@H](O)[C@H]3O)c(OC)c2)ccc1O
C6
  Activity: 99.4%
[1]
  viability at 20 µM: 102%
BV-2
  IC50: > 50 µM
BT-549
  IC50: > 10 µM
A549
  IC50: > 10 µM
SK-OV-3
  IC50: > 10 µM
SK-MEL-2
  IC50: > 10 µM

## COc1cc([C@H](O)[C@@H]2COC(=O)[C@H]2Cc2ccc(O[C@@H]3O[C@H](CO)[C@@H](O)[C@H](O)[C@H]3O)c(OC)c2)ccc1O
C6
  Activity: 104.3%
[1]
  viability at 20 µM: 102%
BV-2
  IC50: > 50 µM
BT-549
  IC50: > 10 µM
A549
  IC50: > 10 µM
SK-OV-3
  IC50: > 10 µM
SK-MEL-2
  IC50: > 10 µM

## CCCCC/C=C/C(=O)CCc1ccc(O)c(OC)c1 [SHOGAOL]
C6
  Activity: 165.7%
[1]
  viability at 20 µM: 115%

## COc1cc(/C=C/C(=O)O)ccc1O [FERULATE]
C6
  Activity: 110.7%
[1]
  viability at 20 µM: 95%
BV-2
  IC50: > 50 µM
BT-549
  IC50: > 10 µM
A549
  IC50: > 10 µM
SK-OV-3
  IC50: > 10 µM
SK-MEL-2
  IC50: > 10 µM

## COc1cc(C[C@@H]2C(=O)OC[C@H]2[C@@H](O)c2ccc(O[C@@H]3O[C@H](CO)[C@@H](O)[C@H](O)[C@H]3O)c(OC)c2)ccc1O
C6
  Activity: 103.3%
[1]
  viability at 20 µM: 98.2%
BV-2
  IC50: > 50 µM
BT-549
  IC50: > 10 µM
A549
  IC50: > 10 µM
SK-OV-3
  IC50: > 10 µM
SK-MEL-2
  IC50: > 10 µM

## O=C(O)c1ccccc1 [BENZOIC ACID]
C6
  Activity: 114.5%
[1]
  viability at 20 µM: 96.4%
BV-2
  IC50: > 50 µM
BT-549
  IC50: > 10 µM
A549
  IC50: > 10 µM
SK-OV-3
  IC50: > 10 µM
SK-MEL-2
  IC50: > 10 µM

## CNC(=N)NCCC[C@H](N)C(=O)O [TILARGININE]
BV-2
  IC50: 17.6 µM
